Shown are actives, neighbours in structure and some others; about 2.2% of the full set was active somewhere.
Mot1-301 SUMO: inhibitors of SUMOylation pathway: yeast Mot1-301 growth rescue; S. cerevisiae Mot1-301 growth rescue, ATP luminescence, 38.5C; percent above DMSO median, 100 means doubled; growth rescue, % at 18.8 µM; hit rate 1% among 320,000;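 active = every valid replicate shows activation above 250% relative to neutral control wells; inactive = the rest, any valid replicate at or below 250%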;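 note: OY570 slx delta 5 strain wells were the positive control but not used for scaling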
Ecoli rRNA inh: selective bacterial rRNA inhibition in E. coli; E. coli WT GFP vs humanized-ribosome RFP mutants, fluorescence, 24 h; hits give low values; DMSO median 0, no signal -100; GFP signal change (wild-type ribosome), % (test concentration not listed); hit rate 1.6% among 350,000;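 active = significant combined selectivity score with lowered wild-type GFP, culture density cut under 30%, mutant RFP and density less affected; inactive = any of these conditions unmet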
PglD DTNB: PglD (C. jejuni) enzyme inhibition. purified PglD enzyme, DTNB colorimetric CoA detection. hit rate 0.098% among 360,000. inhibition, % at 12.5 µM; in the data active = inhibition above about 16%, passing the limit was not always enough
Cneo AK release: Cryptococcus neoformans lysis via adenylate kinase release. C. neoformans lysis, adenylate kinase release luminescence, 4 h; normalised: neutral wells 0, clomiphene wells 100. lysis activity, % at 15 µM. hit rate 0.2% among 360,000. AID 651654;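 active = mean lysis activity across replicates of at least 80%, whatever share of replicates individually reach that level; inactive = mean lysis activity below 80%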
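Schedule: static 4 h at 37 °C with compound, 1 h detection; system: C. neoformans cells; benchmarks: Clomiphene as positive control; buffer or medium: fresh YPD medium; measure: luminescence rise reflecting yeast cell lysis; measured by: luminescent adenylate kinase detection reagent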
Yeast superoxide: lowers age-related superoxide in aged yeast cells | S. cerevisiae aged cells, superoxide DHE fluorescence; hits give low values | superoxide response (% of plate mean), % at 10 µM | hit rate 0.18% among 330,000 | AID 2690;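 active = superoxide response under a set limit, about three screen SD below normal, cut at about 65% in these data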;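 note: yeast aged for seven days with compound at 30 °C before DHE staining; 100% = average MFI of all compound-treated wells on the plate with controls excluded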
PglD confirm: confirmation of Campylobacter jejuni PglD acetyltransferase inhibitors; Purified C. jejuni PglD, DTNB absorbance 412 nm; AID 743156; inhibition, % at 20 µM; 320 tested, under 10 active; shares compounds with PglD DTNB;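 active = mean inhibition across replicates of at least 20% with every single replicate also at 20% or more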;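 note: initial rate of CoA release by acetyl transfer from AcCoA to the UDP-4-amino sugar; 0% = median of neutral control wells and 100% = median of positive control wells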
* hit, by the source's call; ? = inconclusive; · = not tested or not shown.

SMILES	Mot1-301 SUMO	Ecoli rRNA inh	PglD DTNB	Cneo AK release	Yeast superoxide	PglD confirm
CC(C)(C)c1ccc(-c2nnc3sc(-c4ccncc4)nn23)cc1	-3.6	·	23.9*	-2.2	109.8	1.6
C[C@H](O)C#Cc1ccc2c(c1)O[C@@H](CN(C)CC1CC1)[C@@H](C)CN([C@@H](C)CO)S2(=O)=O	·	-0.8	·	·	·	·
CC(C)CC#Cc1ccc2c(c1)O[C@H](CN(C)C(=O)C1CCCCC1)[C@H](C)CN([C@@H](C)CO)S2(=O)=O	·	-3.4	-0.6	2.3	·	·
C[C@@H]1CCCCO[C@H](CN(C)C(=O)Nc2ccccc2)[C@@H](C)CN([C@@H](C)CO)C(=O)c2cc(NS(=O)(=O)c3cn(C)cn3)ccc2O1	·	1.7	3.9	54.9	·	·
C[C@H](CO)N1C[C@H](C)[C@H](CN(C)C(=O)C2CCC2)Oc2ncc(-c3ccccc3F)cc2C1=O	·	1.6	3.7	0.5	·	·
c1csc(-c2ccc3nncn3c2)c1	·	21.4	36.4*	-1.4	·	0.0
CCc1ccccc1NC(=O)C1CCN(C(=O)c2ccc([N+](=O)[O-])cc2)CC1	-11.2	13.5	45.9*	-0.7	127.8	1.7
Fc1cccc(Cc2noc(CN3CCSCC3)n2)c1	14.2	16.6	·	·	102.2	·
Cc1ccc(S(=O)(=O)Nc2ccc3c(c2)CC(=O)N([C@@H](C)CO)C[C@H](C)[C@H](CN(C)C(=O)NC2CCCCC2)O3)cc1	·	1.0	0.2	-2.0	·	·
Cc1ccc2oc(=O)c(/C=C(\O)CC(C)C)nc2c1	4.4	·	20.6*	0.6	95.5	1.6
CCC(=O)Nc1ccc2c(c1)C(=O)N(C)C[C@@H](OC)[C@@H](C)CN(C(=O)c1ccccc1F)[C@@H](C)CO2	·	-2.2	0.0	-3.4	·	·
CC(=O)NC1C(=O)N(CCN2CCOCC2)c2ccc(Cl)cc21 (stereo not given)	-10.8	17.6	24.5*	-0.6	158.4	48.5*
COc1ccc(S(=O)(=O)N2CCN(Cc3ccc4c(c3)OCO4)CC2)cc1	28.1	1.4	3.2	2.4	92.2	·
COc1cccc(C2CC(c3ccc(Cl)cc3)n3nc(N)nc3N2)c1 (stereo not given)	12.6	0.8	26.1*	0.7	82.5	4.5
O=C1NC2(CCCCCC2)C(=O)N1Cc1cccc([N+](=O)[O-])c1	-3.4	6.2	20.2*	-5.5	107.5	-0.1
CC1Oc2ccccc2N(CC(=O)N2CCCCC2)C1=O (stereo not given)	12.1	4.6	24.6*	-3.4	100.2	?
c1ccc(CCNc2nc3ccccc3n3nnnc23)cc1	11.2	·	25.4*	-3.4	91.6	-10.1
CCc1cc(C(=O)OC)c(NC(=O)CN2CCN(C(=O)c3ccco3)CC2)s1	-18.2	2.9	-1.5	1.0	110.7	·
COc1ccc(/C(C)=N/Nc2ccc(C(=O)O)cc2)cc1OC	107.3	·	57.9*	0.7	108.4	0.0
S=C(NCc1ccncc1)NC1CCCCC1	3.3	14.0	27.4*	2.4	98.3	1.4
CCCC/C(O)=C1\C(=O)CCCC1=NCCc1c(C)[nH]c2ccc(OC)cc12	-24.8	-18.1*	20.5*	3.4	89.9	-3.2
CC(=O)Nc1ccc(SCC(=O)Nc2ccccc2-c2ccccc2)cc1	248.3	-21.6	20.3*	-3.4	105.1	-1.9
COc1cc(CN2CC3(CCN(C(=O)c4cccnc4)CC3)c3c([nH]c4cc(OC)ccc34)[C@@H]2CO)cc(OC)c1	·	-2.6	·	·	·	·
Cc1ccc(NS(=O)(=O)c2cc(C(=O)O)ccc2Cl)cc1	7.1	·	-4.3	7.9	93.8	·
COc1cccc(-c2ccc([C@@H]3[C@@H](CO)N4CCCCN(S(=O)(=O)c5cccs5)C[C@H]34)cc2)c1	·	-37.0	-1.9	-3.6	·	·
SMILES	Mot1-301 SUMO	Ecoli rRNA inh	PglD DTNB	Cneo AK release	Yeast superoxide	PglD confirm
CCN(CC)S(=O)(=O)c1ccc(S(=O)(=O)N2CCCC2C(=O)O)cc1 (stereo not given)	168.0	15.3	24.5*	-2.8	88.4	3.7
Cn1c2ccccc2c2nnc(SCC(N)=O)nc21	-11.8	8.3	46.9*	-0.2	93.8	0.8
CC(C)NC(=O)N(C)C[C@@H]1Oc2cc(C#C[C@@H](C)O)ccc2S(=O)(=O)N([C@H](C)CO)C[C@@H]1C	·	1.6	1.1	0.9	·	·
COCCCNC(=O)c1cccc2c(-c3cccc(C(N)=O)c3)coc12	·	-7.7	28.2*	-0.7	·	-3.6
CN(c1ccccc1)S(=O)(=O)c1ccc(NC(=O)c2ccccc2)cc1	0.6	·	·	·	99.2	·
CC(=O)c1cccc(-c2cnc3c(NC=O)cc(-c4ccccc4F)cn23)c1	·	9.2	25.4*	1.6	·	1.5
O=C(Cc1ccc([N+](=O)[O-])cc1)Nc1ccc2c(c1)OCO2	3.1	10.8	·	·	88.7	·
COc1ccc(C(C(=O)NCC2CCCO2)N(C(=O)CNC(=O)c2ccco2)c2ccc(C)c(C)c2)cc1OC (stereo not given)	-19.7	10.7	22.0*	-0.7	104.3	-3.6
Cc1c(C(=O)Nc2ccccc2C(=O)N2CCCC2)cccc1[N+](=O)[O-]	3.1	8.9	22.8*	0.7	93.1	2.1
CCC(=O)Nc1ccc2c(c1)C(=O)N(C)C[C@H](OC)[C@H](C)CN(C(=O)CC1CC1)[C@H](C)CO2	·	2.9	0.9	2.0	·	·
CCOC(=O)CSc1nnc(-c2ccc(Cl)cc2Cl)o1	73.8	·	-7.2	-6.1	128.9	·
COc1ccc(S(=O)(=O)N2CCCCC2)cc1NC(=S)Nc1ccccc1	21.9	·	22.8*	1.0	98.9	-2.5
COc1ccc(C#Cc2cnc3c(c2)C(=O)N([C@@H](C)CO)C[C@@H](C)[C@@H](CN(C)CC2CC2)O3)cc1	·	-1.8	·	·	·	·
O=C1C2C3C=CC(C3)C2C(=O)N1Cc1ccccc1 (stereo not given)	-15.9	·	22.3*	2.0	115.0	-13.7
CCC1=Nc2cc(C(=O)NCc3ccco3)ccc2Sc2ccc(Cl)cc21	45.2	·	·	·	111.4	·
O=C(COC(=O)c1ccc([N+](=O)[O-])s1)NC(=O)NCc1ccccc1	-1.6	·	30.5*	-1.9	129.0	0.1
COc1cccc(S(=O)(=O)N[C@@H]2CC[C@@H](CC(=O)NC3Cc4ccccc4C3)O[C@H]2CO)c1	·	-0.1	-2.5	0.5	·	·
COc1ccc2c3c([nH]c2c1)[C@@H](CO)N(CC1CC1)CC31CCN(C(=O)NC2CCCC2)CC1	·	-2.5	·	·	·	·
C[C@@H]1CN([C@@H](C)CO)C(=O)Cc2cc(NC(=O)Cn3cnnn3)ccc2O[C@H]1CN(C)S(=O)(=O)c1cccs1	·	2.1	-0.6	44.8	·	·
CCOc1cc(C2NC(=O)NC(c3ccccc3)=C2C(C)=O)ccc1OC(C)=O (stereo not given)	107.1	7.0	23.3*	1.9	104.8	-4.2
O=C(NCCCN=C1NS(=O)(=O)c2ccccc21)c1ccncc1	1.9	·	25.0*	-4.6	96.3	1.5
C/C=C/c1ccc([C@H]2[C@@H](CN(C)C(C)=O)N(C(=O)NCCC)[C@H]2CO)cc1	·	6.5	-6.6	44.9	·	·
